Assay results taken from paper PMC3966493 (Chemistry & biology, 2013).
Ends that are not written are not given here. * marks the point of attachment. FITC = O=C1OC2(c3ccc(O)cc3Oc3cc(O)ccc32)c2ccc(NC(=S)*)cc21

Experiments:
EphA4 LBD [1] = target: T1, EphA4 LBD (Homo sapiens, UniProt P54764); experiment: Fluorescence polarization assay; type: binding; details: 5 µM FITC-KYL, 2 µM EphA4 LBD
In short: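 Human EphA4 LBD (residues 29–209), His-tag purified from E. coli Rosetta-gami (DE3), at 2 µM final, was preincubated 10 min at room temperature with varying test compound in PBS pH 7.2. N-terminally FITC-labelled KYL peptide (5 µM final) was added. After 30 min at room temperature, polarization (mP) was read at ex/em 480/535 nm. Unlabelled KYL served as positive control, DMSO as negative.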

EphA4 LBD [2] = target: T1, EphA4 LBD; experiment: Protein NMR 2D [15N,1H]-HSQC chemical shift perturbation / titration; type: binding; details: for binding of individual side-chain fragments by 2D HSQC: perturbations observable only at higher ligand concentrations (3 mM)
In short: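 15N-labelled EphA4 LBD (M9 medium with (15NH4)2SO4) at 50 µM was used. 2D [15N,1H]-HSQC spectra (32 scans, 2,048 × 128 complex points, 300 K) were recorded with and without test compound. Shifts were computed as Δδ = √[(Δ1H)² + (0.17·Δ15N)²]. For Kd, compound was titrated stepwise and Δδ was fitted to a quadratic binding equation.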

[3] = target: human EphA4 ligand-binding domain (residues 29-209) (human, UniProt P54764 29-209); experiment: fluorescence polarisation
Sequence of human EphA4 ligand-binding domain (residues 29-209) (P54764 29-209): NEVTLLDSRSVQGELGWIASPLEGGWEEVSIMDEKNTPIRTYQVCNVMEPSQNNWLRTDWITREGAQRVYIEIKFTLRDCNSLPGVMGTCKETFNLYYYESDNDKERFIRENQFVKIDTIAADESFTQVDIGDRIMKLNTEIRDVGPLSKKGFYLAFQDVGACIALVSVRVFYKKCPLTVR

T1 sequence (P54764 29-209): as above

KYLP was tested, and the “IC50 by FPA” value (EphA4 LBD [1]) was “inactive” and the “binding by 2D [15N,1H]-HSQC chemical shift perturbation” value (EphA4 LBD [2]; 50 µM EphA4 LBD, 100 µM compound) was “inactive”.

`Cc1ccc(Cl)cc1` [4-chlorotoluene] was tested, and the “binding of individual side-chain fragments by 2D HSQC” value (EphA4 LBD [2]) was “weak binding affinities”.

`Cc1c[nH]c2ccccc12` [3-methylindole] was tested, and the “binding of individual side-chain fragments by 2D HSQC” value (EphA4 LBD [2]) was “weak binding affinities”.

{FITC}-KYLPYWPVLSSL [FITC-labeled KYL peptide]: binds [3].
